# Assay results from different studies.
# Target: Serine/threonine-protein kinase ULK1 (ULK1, Homo sapiens, UniProt O75385)
# One construct used (O75385 1-1050): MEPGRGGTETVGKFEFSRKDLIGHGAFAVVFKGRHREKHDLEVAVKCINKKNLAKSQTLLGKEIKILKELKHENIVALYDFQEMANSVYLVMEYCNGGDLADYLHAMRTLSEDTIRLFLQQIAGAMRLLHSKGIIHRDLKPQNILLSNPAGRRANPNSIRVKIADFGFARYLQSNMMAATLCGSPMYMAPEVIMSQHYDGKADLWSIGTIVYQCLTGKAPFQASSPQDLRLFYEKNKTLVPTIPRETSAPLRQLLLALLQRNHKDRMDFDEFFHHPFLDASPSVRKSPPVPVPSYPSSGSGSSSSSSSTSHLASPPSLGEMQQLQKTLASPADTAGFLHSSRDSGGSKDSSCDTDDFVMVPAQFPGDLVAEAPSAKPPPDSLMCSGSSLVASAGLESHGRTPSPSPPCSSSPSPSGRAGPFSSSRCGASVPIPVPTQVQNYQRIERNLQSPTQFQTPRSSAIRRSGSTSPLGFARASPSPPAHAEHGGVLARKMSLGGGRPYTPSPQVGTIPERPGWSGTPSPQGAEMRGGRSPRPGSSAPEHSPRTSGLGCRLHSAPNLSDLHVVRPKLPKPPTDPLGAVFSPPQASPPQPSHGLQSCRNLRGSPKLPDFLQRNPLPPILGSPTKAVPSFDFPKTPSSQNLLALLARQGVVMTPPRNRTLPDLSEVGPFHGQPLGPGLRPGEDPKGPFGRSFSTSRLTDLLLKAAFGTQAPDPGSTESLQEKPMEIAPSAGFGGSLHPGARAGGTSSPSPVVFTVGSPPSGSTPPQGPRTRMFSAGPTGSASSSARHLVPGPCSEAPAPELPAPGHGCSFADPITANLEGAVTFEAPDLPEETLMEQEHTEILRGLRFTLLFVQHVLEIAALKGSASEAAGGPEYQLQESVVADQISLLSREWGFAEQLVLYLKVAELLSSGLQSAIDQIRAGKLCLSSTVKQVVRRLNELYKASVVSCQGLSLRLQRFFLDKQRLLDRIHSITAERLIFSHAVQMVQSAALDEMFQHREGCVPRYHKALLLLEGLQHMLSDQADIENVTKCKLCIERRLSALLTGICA
Structure (SMILES),assay,setting,remaining binding
CN(C(=O)c1ccccc1)c1cc(N(C)c2ccc3c(c2)CCc2ccc(C(=O)NCCN4CCOCC4)cc2C3=O)ccc1F,"cell-free assay, competition with immobilised ligand",1 µM,100%
COc1cnc(Nc2cccc(S(N)(=O)=O)c2)nc1N1CCN(c2ccccc2)C(=O)C1,"binding, competition with immobilised ligand",1 µM,67%
Nc1ncc2c(n1)-c1c([nH]c3ccc(C#CC4CC4)cc13)CCCC2,"binding, competition with immobilised ligand",1 µM,92%
CN(C)C(=O)Cn1cc(-c2nc([C@@](C)(c3ccc(-c4cnc(N)nc4)cc3)C3CC3)no2)cn1,"cell-free assay, competition with immobilised ligand",1 µM,77%
CN(c1nccc(-c2cnn3ncccc23)n1)C1CC1,binding,1 µM,85%
CC1=C(C#N)C(c2ccc3c(c2)c(NC(=O)c2ccccc2C)nn3C)C(C#N)=C(C)N1,"cell-free assay, competition with immobilised ligand",1 µM,86%
COc1ncc2cc3ccccc3nc2c1C#N,"cell-free assay, competition with immobilised ligand",5 µM,93%
N[C@@H]1CCN(c2nccc(-c3cnn4ncccc34)n2)C1,binding,1 µM,100%
CS(=O)(=O)N1CCCC(NC(=O)[C@H](CCC2CCCCC2)NC(=O)c2ccc(CNC(=O)c3cnc4ccccn34)cc2)C1 (some centres unmarked),"cell-free assay, competition with immobilised ligand",0.1 µM,83%
O=C(NCCCN1CCOCC1)c1ccc(Nc2ncc(Cl)c(-c3ccc(Cl)s3)n2)cc1,"binding, competition with immobilised ligand",1 µM,3.5%
Cc1noc([C@H]2C[C@@H](c3ccc(C(F)(F)F)cc3)CN(C(=O)N3CCS(=O)(=O)C3)C2)n1,"cell-free assay, competition with immobilised ligand",1 µM,85%
O=C(c1ccc(Nc2nccc(-c3cc4ccccc4s3)n2)cc1)N1CCC(N2CCCC2)CC1,"binding, competition with immobilised ligand",1 µM,50%
CN(CCCC(F)(F)F)c1nccc(-c2cnn3ncccc23)n1,binding,1 µM,79%
O=C1CCc2cc(Nc3cc(OC4CCOCC4)c([N+](=O)[O-])cc3Cl)ccc2N1,"cell-free assay, competition with immobilised ligand",1 µM,87%
CN(C)c1ncc(F)c(-c2cnn3ncccc23)n1,binding,1 µM,80%
O=C(NCC1CCOCC1)c1n[nH]cc1NC(=O)c1c(F)cccc1F,"binding, competition with immobilised ligand",1 µM,86%
CC1CCCN1c1nccc(-c2cnn3ncccc23)n1 (centres unmarked),binding,1 µM,97%
O=C(c1ccc(Nc2ncc(Cl)c(-c3cc4ccccc4s3)n2)cc1)N1CCC(N2CCCC2)CC1,"binding, competition with immobilised ligand",1 µM,1.8%
C[C@H]1CCN(c2nccc(-c3cnn4ncccc34)n2)C1,binding,1 µM,85%
COc1cnc(Nc2cccc(S(N)(=O)=O)c2)nc1N1CCN(c2ccccc2)CC1,"binding, competition with immobilised ligand",1 µM,73%
